In publication PMC10060059 (Thrombosis and Haemostasis, 2023):
Read-outs that look alike come from different tables or passages of the source. Marks after values point to notes of the source that are not given here.

Assays:
[1] = Rivaroxaban/apixaban plasma concentrations; assay type: in vivo, human; settings: for Effect of creatinine clearance on Cmax, multivariate analysis / Effect of creatinine clearance on Cmax, univariate analysis / Effect of creatinine clearance on Cmin, multivariate analysis / Effect of creatinine clearance on Cmin, univariate analysis: per decrease of 10 mL/min
[2] = test system: thrombin generation; test: Thrombin generation on ST-Genesia; assay type: biochemical, human
[3] = Six-month clinical follow-up; assay type: in vivo, human; settings: 6-month follow-up
How it was run: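 Bleedings (site, severity), thromboembolic events (site) and deaths were recorded. Two geriatricians blinded to PK/PD data classed bleeds as major or nonmajor clinically relevant, and minor bleeds were not systematically recorded. Rates were given per DOAC group.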

[4] = cited from earlier work
[5] = 2.5 mg b.i.d. vs. 5 mg b.i.d., listed as apixaban
[6] = CYP3A4/5 modulator in addition to amiodarone
[7] = full dose: rivaroxaban 20 mg o.d., apixaban 5.0 mg b.i.d.
[8] = reduced dose: rivaroxaban 15 mg o.d., apixaban 2.5 mg b.i.d.
[9] = rivaroxaban 15 mg o.d., apixaban 2.5 mg b.i.d.
[10] = STG-ThromboScreen without thrombomodulin
[11] = for halved concentrations, STG-ThromboScreen without thrombomodulin
[12] = per decrease of 10 mL/min, STG-ThromboScreen without thrombomodulin
[13] = P-gp modulator in addition to amiodarone

For `COc1ccc(-n2nc(C(N)=O)c3c2C(=O)N(c2ccc(N4CCCCC4=O)cc2)CC3)cc1` [Apixaban, apixaban], the “Effect of dose regimen on Cmax, multivariate analysis” value ([1]; 2.5 mg b.i.d. vs. 5 mg b.i.d.) was “+64.8% ^e [16.6; 132.9]”, the “Effect of dose regimen on Cmax, univariate analysis” value ([1]; 2.5 mg b.i.d. vs. 5 mg b.i.d.) was “+44.9% ^e [7.14; 96.1]” and the “Effect of dose regimen on Cmin, multivariate analysis” value ([1]; 2.5 mg b.i.d. vs. 5 mg b.i.d.) was “+54.8% ^e [6.65; 124.6]”. For the same molecule, the “Effect of dose regimen on Cmin, univariate analysis” value ([1]; 2.5 mg b.i.d. vs. 5 mg b.i.d.) was “+45.6% ^e [4.7; 102.6]”, the “Effect of dose regimen on Cmax, multivariate analysis” value [1, 5] was “+64.8%” and the “Effect of dose regimen on Cmax, univariate analysis” value [1, 5] was 44.9%. The “Effect of dose regimen on Cmin, multivariate analysis” value [1, 5] was “+54.8%”, the “Effect of dose regimen on Cmin, univariate analysis” value [1, 5] was 45.6% and the “Effect of CYP3A4/5 modulator on Cmin, univariate analysis” value [1, 6] was “+20.8% [−9.8; 61.7]”. For the same molecule, the “Effect of amiodarone on Cmax, multivariate analysis” value ([1]; amiodarone intake) was “+79.3% [5.5; 204.7]”, the “Effect of amiodarone on Cmax, univariate analysis” value ([1]; amiodarone intake) was “+43.5% [7.9; 90.9]” and the “Effect of amiodarone on Cmin, univariate analysis” value ([1]; amiodarone intake) was “+14.4% [−18.5; 60.5]”. For the same molecule, the “Effect of amiodarone on Cmax, univariate analysis” value ([1]; amiodarone intake, listed as apixaban) was “+43.5%”, the “Effect of female gender on Cmax, multivariate analysis” value ([1]; female gender) was “+28.7% [−4.5; 73.4]” and the “Effect of female gender on Cmax, univariate analysis” value ([1]; female gender) was “+44.0% [7.4; 93.1]”. The “Effect of female gender on Cmin, univariate analysis” value ([1]; female gender) was “+15.7% [−14.9; 57.1]”, the “Effect of female gender on Cmax, univariate analysis” value ([1]; female gender, listed as apixaban) was “+44.0%” and the “inter-individual variability of Cmax (coefficient of variation)” value [1, 7] was 47%. The “inter-individual variability of Cmin (coefficient of variation)” value (from here on “inter-individual variability of Cmin”) [1, 7] was 68%, the “Effect of creatinine clearance on Cmax, multivariate analysis” value [1] was “+4.5% ^b [−3.0; 11.4]” and the “Effect of creatinine clearance on Cmax, univariate analysis” value [1] was “+3.3% ^b [−4.28; 10.31]”. The “Effect of creatinine clearance on Cmin, multivariate analysis” value [1] was “+4.5% ^b [−4.9; 13.1]”, the “Effect of creatinine clearance on Cmin, univariate analysis” value [1] was “+4.6% ^b [−4.2; 12.7]” and the “Effect of ABCB1 3435C > T on Cmax, multivariate analysis” value ([1]; per mutated allele) was “+10.1% ^d [−8.3; 25.3]”. For the same molecule, the “Effect of ABCB1 3435C > T on Cmax, univariate analysis” value ([1]; per mutated allele) was “+2.1% ^d [−18.7; 19.3]”, the “Effect of ABCB1 3435C > T on Cmin, univariate analysis” value ([1]; per mutated allele) was “+14.8% ^d [−4.1; 30.3]” and the “Effect of ABCB1 3435C > T on Cmin, univariate analysis” value ([1]; per mutated allele, listed as apixaban) was “+14.8%”. The “inter-individual variability of Cmax (coefficient of variation)” value [1, 8] was 46%, the “inter-individual variability of Cmin” value [1, 8] was 61% and the “patients above the 95th percentile of SmPC values at Tmin” value [1, 9] was 9.7%. The “patients below the 5th percentile of SmPC values at Tmin” value [1, 9] was 9.7%, the “association of ETP with DOAC concentrations” value ([2]; STG-DrugScreen and STG-ThromboScreen without TM) was “ETP was associated with apixaban concentrations” and the “Effect of amiodarone on peak height at Tmax, multivariate” value [2, 10] was −26.0% [−91.8; 564.1]. The “Effect of amiodarone on peak height at Tmax, univariate” value [2, 10] was “+3.7% [−58.7; 160.1]”, the “Effect of amiodarone on peak height at Tmin, multivariate” value [2, 10] was −57.47% [−83.2; 7.9] and the “Effect of amiodarone on peak height at Tmin, univariate” value [2, 10] was −37.2% [−60.0; −1.5]. For the same molecule, the “Effect of heart failure on peak height at Tmax, multivariate” value [2, 10] was −9.2% [−62.9; 122.6], the “Effect of heart failure on peak height at Tmax, univariate” value [2, 10] was −26.7% [−66.7; 61.4] and the “Effect of heart failure on peak height at Tmin, multivariate” value [2, 10] was “+0.84% [−30.8; 46.9]”. The “Effect of amiodarone on peak height at Tmin, univariate” value ([2]; STG-ThromboScreen without thrombomodulin, listed as apixaban) was −37.2%, the “Effect of plasma concentrations on peak height at Tmax, multivariate” value [2, 11] was “+86.8% ^a [−0.48; 250.5]” and the “Effect of plasma concentrations on peak height at Tmin, multivariate” value [2, 11] was “+32.7% ^a [8.28; 62.59]”. For the same molecule, the “Effect of plasma concentrations on peak height at Tmin, univariate” value [2, 11] was 37.1% ^a 13.1; 66.2], the “Effect of creatinine clearance on peak height at Tmax, multivariate” value [2, 12] was “+2.4% ^b [−17.9; 27.8]” and the “Effect of creatinine clearance on peak height at Tmax, univariate” value [2, 12] was “+0.42% ^b [4.70; 36.9]”. The “Effect of creatinine clearance on peak height at Tmin, univariate” value [2, 12] was 1.7% ^b [−10.7; 15.8], the death rate [3] was 18.9% and the thromboembolic event rate [3] was 3.6%. For the same molecule, the “median Cmax” value ([4]; ARISTOTLE patients (median age 70 years) receiving 2.5 mg b.i.d.) was 123 ng/mL and the “inter-individual variability of concentrations” value ([4]; SmPC, ARISTOTLE data set, mean age 70 years) was “around 30%”.
For `O=C(NC[C@H]1CN(c2ccc(N3CCOCC3=O)cc2)C(=O)O1)c1ccc(Cl)s1` [Rivaroxaban, rivaroxaban], the “Effect of dose regimen on Cmax, multivariate analysis” value ([1]; 15 mg o.d. vs. 20 mg o.d.) was 29.4% ^a [−14.2; 95.2], the “Effect of dose regimen on Cmax, univariate analysis” value ([1]; 15 mg o.d. vs. 20 mg o.d.) was “+20.3% ^a [−16.7; +73.5]” and the “Effect of dose regimen on Cmin, multivariate analysis” value ([1]; 15 mg o.d. vs. 20 mg o.d.) was −3.2% ^a [−35.1; 44.6]. The “Effect of dose regimen on Cmin, univariate analysis” value ([1]; 15 mg o.d. vs. 20 mg o.d.) was −3.8% ^a [−35.1; +42.6], the “Effect of dose regimen on Cmax, univariate analysis” value ([1]; 15 mg o.d. vs. 20 mg o.d., listed as rivaroxaban) was “+20.3%” and the “Effect of CYP3A4/5 modulator on Cmax, multivariate analysis” value [1, 6] was “+10.6% [−23.1; 58.9]”. The “Effect of CYP3A4/5 modulator on Cmax, univariate analysis” value [1, 6] was “+9.5% [−21.0; 51.6]”, the “Effect of CYP3A4/5 modulator on Cmin, multivariate analysis” value [1, 6] was “+43.1% [5.3; 94.3]” and the “Effect of CYP3A4/5 modulator on Cmin, univariate analysis” value [1, 6] was “+31.1% [−24.7; 72.2]”. For the same molecule, the “Effect of P-gp inhibitor on Cmax, multivariate analysis” value [1, 13] was −6.31% [−35.8; 36.6], the “Effect of P-gp inhibitor on Cmax, univariate analysis” value [1, 13] was −9.95% [−35.3; 25.4] and the “Effect of P-gp inhibitor on Cmin, multivariate analysis” value [1, 13] was −8.7% [−34.2; 26.8]. For the same molecule, the “Effect of P-gp inhibitor on Cmin, univariate analysis” value [1, 13] was −15.9% [−37.6; 13.5], the “Effect of amiodarone on Cmax, multivariate analysis” value ([1]; amiodarone intake) was −26.1% ^b [−75.8; 125.5] and the “Effect of amiodarone on Cmax, univariate analysis” value ([1]; amiodarone intake) was “+4.73% [−31.5; 60.2]”. For the same molecule, the “Effect of amiodarone on Cmin, multivariate analysis” value ([1]; amiodarone intake) was 99.8% ^c [10.3; 262.0], the “Effect of amiodarone on Cmin, univariate analysis” value ([1]; amiodarone intake) was “+47.8% [−2.8; 109.4]” and the “Effect of amiodarone on Cmin, univariate analysis” value ([1]; amiodarone intake, listed as rivaroxaban) was “+47.8%”. The “Effect of female gender on Cmax, multivariate analysis” value ([1]; female gender) was “+11.8% [−20.8; 57.9]”, the “Effect of female gender on Cmax, univariate analysis” value ([1]; female gender) was “+12.2% [−17.7; 53.0]” and the “Effect of female gender on Cmin, multivariate analysis” value ([1]; female gender) was −10.1% [−35.2; 22.3]. The “Effect of female gender on Cmin, univariate analysis” value ([1]; female gender) was −14.2% [−36.0; 15.1], the “inter-individual variability of Cmax (coefficient of variation)” value [1, 7] was 47% and the “inter-individual variability of Cmin” value [1, 7] was 37%. The “Effect of creatinine clearance on Cmax, multivariate analysis” value [1] was “+3.4% ^b [−7.6; 15.6]”, the “Effect of creatinine clearance on Cmax, univariate analysis” value [1] was “+1.89% ^b [−8.2; 13.1]” and the “Effect of creatinine clearance on Cmin, multivariate analysis” value [1] was “+5.0% ^b [−4.9; 16.0]”. For the same molecule, the “Effect of creatinine clearance on Cmin, univariate analysis” value [1] was “+8.1% ^b [−3.9; 15.8]”, the “Effect of creatinine clearance on Cmin, univariate analysis” value ([1]; listed as rivaroxaban) was “+8.1%” and the “Effect of ABCB1 3435C > T on Cmax, multivariate analysis” value ([1]; per mutated allele) was “+18.3% ^d [−10.9; 39.8]”. The “Effect of ABCB1 3435C > T on Cmax, univariate analysis” value ([1]; per mutated allele) was “+18.3% ^d [−5.3; 36.6]”, the “Effect of ABCB1 3435C > T on Cmin, multivariate analysis” value ([1]; per mutated allele) was “+10.4% ^d [−14.9; 30.1]” and the “Effect of ABCB1 3435C > T on Cmin, univariate analysis” value ([1]; per mutated allele) was “+16.9% ^d [−6.6; 31.0]”. The “Effect of ABCB1 3435C > T on Cmin, univariate analysis” value ([1]; per mutated allele, listed as rivaroxaban) was “+16.9%”, the “inter-individual variability of Cmax (coefficient of variation)” value [1, 8] was 49% and the “inter-individual variability of Cmin” value [1, 8] was 75%. For the same molecule, the “median Cmax” value ([1]; rivaroxaban 15 mg o.d., T1-T4, NVAF in-patients ≥80 years) was 251 ng/mL, the “patients above the 95th percentile of SmPC values at Tmin” value [1, 9] was 3.1% and the “patients below the 5th percentile of SmPC values at Tmin” value [1, 9] was 21.5%. For the same molecule, the “Effect of amiodarone on peak height at Tmin, multivariate” value [2, 10] was −44.6%** [−75.1; 23.2], the “Effect of amiodarone on peak height at Tmin, univariate” value [2, 10] was −52.2% and the “Effect of heart failure on peak height at Tmax, multivariate” value [2, 10] was −22.3% [−45.0; 9.8]. The “Effect of heart failure on peak height at Tmax, univariate” value [2, 10] was −36.6%, the “Effect of heart failure on peak height at Tmin, multivariate” value [2, 10] was −12.7% [−37.7; 22.4] and the “Effect of heart failure on peak height at Tmin, univariate” value [2, 10] was −31.4% [−52.2; −1.7]. For the same molecule, the “Effect of plasma concentrations on peak height at Tmax, multivariate” value [2, 11] was “–5.0% ^a [−27.9; 25.2]”, the “Effect of plasma concentrations on peak height at Tmax, univariate” value [2, 11] was “+23.9% ^a [−11.4; 73.2]” and the “Effect of plasma concentrations on peak height at Tmin, multivariate” value [2, 11] was “+21.0% ^a [−4.0; 52.4]”. For the same molecule, the “Effect of plasma concentrations on peak height at Tmin, univariate” value [2, 11] was “+38.7% ^a [12.4;71.1]”, the “Effect of creatinine clearance on peak height at Tmax, multivariate” value [2, 12] was −16.4% ^b [−26.3; −5.0] and the “Effect of creatinine clearance on peak height at Tmin, multivariate” value [2, 12] was −6.76% ^b [−15.5; 2.8]. For the same molecule, the “Effect of creatinine clearance on peak height at Tmin, univariate” value [2, 12] was −6.1% ^b [−16.2; 5.2 ], the death rate [3] was 17.3% and the thromboembolic event rate [3] was 1.0%. The “inter-individual variability of Cmax and Cmin” value ([4]; Mueck et al's data) was “around 30%”.
